High-throughput results as filed in PubChem BioAssay.
Mcl1-Bid inh – Mcl-1/Bid interaction inhibition. TR-FRET Mcl-1/Bid-Dy647 peptide binding, 1536-well. hit rate 0.97% among 220,000. inhibition, % at 21.7 µM;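 active = compounds that cut the binding signal by more than half at the single screening dose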;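 also: His-tagged Mcl-1 with europium anti-His antibody binding Bid BH3 peptide; 0% = Mcl-1 plus peptide wells and 100% = peptide-only wells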
MCL1-BIM inh – disrupts human MCL1 binding to BIM-BH3 peptide; Q07820; GST-MCL1 / FITC-Bim-BH3 fluorescence polarization; inhibition, % at 10.9 µM; hit rate 0.68% among 320,000; AID 2057;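 active = inhibition above the mean inhibition of all tested compounds plus 3 SD, set per campaign, cut at about 40% in these data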;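 also: 0% = DMSO wells and 100% = unlabeled Bim-BH3 peptide control; higher means more loss of mP so more displacement of Bim peptide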
DSG3 Ab inh – inhibitors of pemphigus antibody binding to human desmoglein-3; P32926; DSG3-coupled beads, scFv-anti-DSG3-GFP binding, flow cytometry; hits give low values; binding (percent of control), % at 10 µM; hit rate 0.48% among 310,000;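 active = binding more than 3 SD below its plate's average and above zero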;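 also: hits lower antibody fragment binding to DSG3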
Target sequence (P32926 whole entry, looked up, the tested form may be a part): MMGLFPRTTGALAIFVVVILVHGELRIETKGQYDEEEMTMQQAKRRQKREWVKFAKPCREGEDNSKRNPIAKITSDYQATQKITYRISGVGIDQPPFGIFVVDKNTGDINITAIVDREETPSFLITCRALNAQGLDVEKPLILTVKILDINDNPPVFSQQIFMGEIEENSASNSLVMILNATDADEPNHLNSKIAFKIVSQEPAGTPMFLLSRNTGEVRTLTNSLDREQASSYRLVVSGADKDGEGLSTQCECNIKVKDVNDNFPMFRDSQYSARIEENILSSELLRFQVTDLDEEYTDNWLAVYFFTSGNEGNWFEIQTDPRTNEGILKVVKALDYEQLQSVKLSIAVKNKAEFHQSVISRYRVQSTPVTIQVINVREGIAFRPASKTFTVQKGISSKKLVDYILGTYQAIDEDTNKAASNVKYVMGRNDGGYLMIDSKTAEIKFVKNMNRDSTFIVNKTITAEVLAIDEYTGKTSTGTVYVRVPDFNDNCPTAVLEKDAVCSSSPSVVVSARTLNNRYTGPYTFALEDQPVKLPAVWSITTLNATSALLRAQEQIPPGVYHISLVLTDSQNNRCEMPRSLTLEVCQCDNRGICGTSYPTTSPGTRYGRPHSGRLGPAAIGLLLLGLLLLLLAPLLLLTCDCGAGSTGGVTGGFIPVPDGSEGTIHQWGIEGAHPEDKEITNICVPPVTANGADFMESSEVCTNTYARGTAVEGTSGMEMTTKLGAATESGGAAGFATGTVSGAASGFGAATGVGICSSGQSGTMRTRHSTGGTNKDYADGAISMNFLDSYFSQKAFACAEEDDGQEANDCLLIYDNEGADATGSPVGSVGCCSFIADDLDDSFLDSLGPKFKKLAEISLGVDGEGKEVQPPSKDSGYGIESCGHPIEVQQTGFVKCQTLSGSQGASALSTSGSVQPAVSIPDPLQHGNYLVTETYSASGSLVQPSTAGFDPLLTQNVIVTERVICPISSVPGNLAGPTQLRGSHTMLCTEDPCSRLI
Mcl-1 Bim block – inhibitors of Bim-Mcl-1 interaction, human. Bead-based flow cytometry, Bim peptide-Mcl-1 binding. inhibition, % at 10 µM. hit rate 0.1% among 190,000. AID 1009; in the data active = inhibition above about 40%;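 also: 0% = no compound tracer wells and 100% = peptide blocker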
T cell modulator – T cell immune modulators affecting CD8 T cell-vesicle binding; 2C CD8+ T cell-vesicle binding, flow cytometry; hits give low values; response (vesicle binding), % at 7 µM; hit rate 0.068% among 330,000;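 active = response, share of CD8 T cells binding vesicles, and their 90th percentile fluorescence all below set limits, cut at about 80% in these data, passing the limit was not always enough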;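 also: values below 100% mean blocked vesicle binding to the CD8+ T cells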
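Assay system: 2C TCR transgenic mouse naive CD8+ T cells, MACS-purified | Read-out: CD8+ gate FL2 mean fluorescence as % of same-row positive control | Signal: High-throughput flow cytometry with anti-B7-1 and anti-CD8 staining | Timing: Binding step 1.5 h, 37 °C, antibody labelling 20 min, ice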
Mcl1-Noxa inh – disrupts binding of human Mcl-1 to Noxa peptide; hit rate 1.5% among 220,000; Q07820; TR-FRET Mcl-1/Noxa peptide binding, 2 h; AID 1022; inhibition, % at 21.7 µM;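 active = compounds that cut the protein-peptide binding signal by more than 50% relative to plate controls in a single-dose test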;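 also: His-tagged Mcl-1 with rhodamine Noxa BH3 peptide and terbium anti-His antibody; 0% = Mcl-1 plus Noxa peptide wells and 100% = peptide-only wells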
Starred values were filed as active, the others as inactive; i = inactive; . = not tested or not shown. The list is not random: actives were taken first. Their share in the collection is about 2.3%.

SMILES | Mcl1-Bid inh | MCL1-BIM inh | DSG3 Ab inh | Mcl-1 Bim block | T cell modulator | Mcl1-Noxa inh
COc1ccc(CNC(=O)COC(=O)c2ccc3ncsc3c2)cc1OC | . | 9.3 | . | . | 223.4 | .
Cc1ccc([C@H]2N[C@]3(CCCN(Cc4ccco4)C3=O)[C@H]3C(=O)N(C)C(=O)[C@@H]23)cc1 | . | . | 111.3 | . | . | .
COc1ccc(-c2ccnc3nc(N4CCOCC4)nn23)cc1 | -12.4 | 0.6 | 96.6 | 7.0 | i | -13.4
C#CCOCCOCCOCCNc1nc(N2CCN(C(=O)[C@H](CCCCN)n3cc(C(N)CO)nn3)CC2)nc(N2CCN(C(=O)[C@H](CCC(=O)O)n3cc(C(N)CC(C)C)nn3)CC2)n1 (some centres undefined) | 13.4 | . | . | . | . | 14.6
Cc1[nH]c(=S)c(C#N)c2c1CCCC2 | -49.4 | -4.0 | 91.0 | -6.0 | 137.0 | 42.0
O=c1c2ccccc2c(C=Nc2cccc(O)c2)c(O)n1-c1ccc2c(c1)OCO2 | 60.2* | 4.9 | 100.7 | -4.0 | 435.7 | 50.2
O=c1c2ccccc2nc(COc2ccccc2)n1/N=C/c1cn[nH]c1-c1ccccc1 | 55.8* | 3.0 | 96.7 | -5.0 | 114.5 | -13.6
COc1ccc(/C=C2\Sc3ccc(C(=O)NCCCN4CCCC4)cc3N(C)C2=O)cc1OC | . | 1.8 | . | . | 626.4 | .
Cc1ccc(CN2CCN(C(=O)c3ccco3)CC2)cc1 | -11.2 | 8.4 | 103.3 | 0.0 | 362.7 | -3.6
CC1(C)NC(=O)N(CC(=O)OCc2cc(=O)n3cc(Br)ccc3n2)C1=O | -16.2 | -3.9 | 103.3 | 7.0 | 302.4 | -1.0
CCOC(=O)c1c(NC(=O)C2=COCCO2)sc2c1CCN(C(=O)OC)C2 | . | -0.9 | 104.6 | . | 380.8 | .
Cc1ccc(C(=O)CCC(=O)N2CCN(C/C=C/c3ccccc3)CC2)cc1 | . | . | 101.4 | . | . | .
Cc1ccc(C(=O)NNC(=O)CCC(=O)Nc2cc(C)on2)cc1 | 85.7* | 13.8 | 103.9 | -4.0 | 961.8 | 4.1
Cc1cc(C)c(C)c(S(=O)(=O)N2CCN(c3ccccn3)CC2)c1C | . | 2.0 | 103.7 | . | 605.1 | .
C=CCNc1nc(C2(C)CC3(CC(C)OC3=O)C(=O)O2)cs1 (centres undefined) | -27.5 | 0.1 | 102.6 | -7.0 | 583.4 | -21.8
Cc1ccc(S(=O)(=O)NNc2ccccc2)cc1 | 64.1* | 14.1 | 103.1 | -2.0 | 160.5 | 19.3
COc1cc(C(=O)N/N=C\c2ccccc2)c([N+](=O)[O-])c(OC)c1OC | 95.5* | 15.2 | . | 0.0 | 392.5 | 4.6
COc1ccc(N2CCN(C(=O)NCc3ccc(OC)c(Cl)c3)CC2)cc1 | -33.7 | 1.9 | 44.4* | -1.0 | 204.2 | 37.9
CCCn1c(=O)n(C)c(=O)c2c(SCC(=O)NCC(c3ccccc3)N(C)C)nc(CC(C)C)nc21 (centres undefined) | . | -11.8 | 102.1 | . | 372.1 | .
COc1ccc(C(=O)NN=C(Cc2ccccc2)Cc2ccccc2)cc1OC | -4.6 | -3.9 | 0.8* | 1.0 | 350.7 | 8.5
CN1CCN(C(=O)c2ccc(NS(=O)(=O)c3cccc([N+](=O)[O-])c3)cc2)CC1 | . | . | 99.9 | . | . | .
NC(=O)c1ccsc1NC(=O)COC(=O)Cc1ccccc1[N+](=O)[O-] | . | . | 107.3 | . | . | .
Nc1nonc1N/N=C\c1ccccc1 | -2.2 | 1.3 | 99.5 | . | 323.6 | -11.7
N#Cc1c2ncn(CC(=O)c3ccc(Br)cc3)c(=O)c2c2n1CCC2 | 13.4 | 7.4 | 30.0* | 0.0 | 170.8 | -25.3
CCOC(=O)CSc1nc2sc(C)c(C)c2c(=O)n1C | 11.1 | -4.5 | . | -1.0 | 471.6 | 15.2
SMILES | Mcl1-Bid inh | MCL1-BIM inh | DSG3 Ab inh | Mcl-1 Bim block | T cell modulator | Mcl1-Noxa inh
O=C(NCc1ccc(Cl)cc1)c1ccc(CNc2c(N3CCCC3)c(=O)c2=O)cc1 | -16.7 | -0.6 | 92.5 | . | 0.0* | 4.4
CCOC(=O)C1=C(C)Nc2ccccc2N=C1NC(=O)C1CCN(C(=O)c2ccccc2C)CC1 | . | . | 110.7 | . | 339.6 | .
COc1cccc(OCC(=O)NNC(=O)c2ccc3ccccc3c2)c1 | . | 7.5 | 105.0 | . | 106.7 | .
CN(C)c1ccc(NS(=O)(=O)c2ccc(Cl)cc2)cc1 | -8.9 | 11.5 | 106.4 | 0.0 | 0.0 | 60.8*
O=[N+]([O-])c1ccccc1N/N=C/c1cccc(O)c1O | 0.4 | 12.5 | 92.5 | . | 380.5 | 54.1*
O=C(COc1ccc(Br)cc1Br)NC(=S)Nc1cccc(CO)c1 | 16.2 | 5.0 | 96.7 | 0.0 | 409.1 | -32.6
C[C@H]1CN=C(N(C)C)N1CCc1ccc(F)cc1 | . | 3.8 | 95.9 | . | 159.9 | .
O=C(CSCc1ccc(Cl)cc1)N/N=C/c1ccc(OCC(=O)Nc2ccccc2)cc1 | 58.1* | 4.9 | 102.5 | 3.0 | 368.4 | 6.3
Cc1[nH]c2ccccc2c1/C=N/NC(=O)c1cccc([N+](=O)[O-])c1 | -11.7 | -3.0 | 60.4* | 1.0 | 524.5 | 15.2
COc1ccccc1NCCC(=O)OCC(=O)NCc1ccco1 | -42.5 | 19.9 | 105.2 | 0.0 | 193.0 | 64.3*
CCC(=O)N1CCN(c2ccc(NC(=O)c3ccc4c(c3)OCCO4)cc2)CC1 | -32.7 | 4.3 | 75.5* | 3.0 | 421.7 | 13.6
O=C(Nc1ccccc1Cl)Oc1ccc(Cl)cc1Cl | -6.9 | 7.1 | 91.6 | . | 27.2* | -4.6
COC(=O)c1ccc(-c2ccc(C(c3c(C)[nH][nH]c3=O)c3c(C)[nH][nH]c3=O)o2)cc1 | -74.0 | 4.2 | 89.6 | 6.0 | 294.8 | 68.3*
Cc1cccc(N(CC(=O)NCC2CCCO2)C(=O)CCC(=O)Nc2nccs2)c1 (centres undefined) | . | -0.2 | 104.0 | . | 165.6 | .
COc1ccc(NC(=O)c2cc(-c3ccco3)nc3ccccc23)cc1 | . | 3.2 | 65.0* | . | 258.9 | .
Cc1cc(Br)ccc1SCC(=O)OCC(=O)NCc1ccco1 | -26.1 | 31.2 | 111.8 | . | 289.5 | 54.6*
COc1ccccc1NC(=O)COc1ccc(/C=N/NC(=O)CSCc2cc(C)cc(C)c2)cc1 | 57.3* | 1.7 | 96.4 | -5.0 | 274.2 | -39.5
COc1cc(/C=N/NC(=O)c2cccc([N+](=O)[O-])c2)cc(OC)c1O | -30.5 | 20.3 | 98.2 | -6.0 | 466.5 | 67.5*
O=C1CC(C(=O)Nc2ccc(Cl)cc2)n2ncnc2N1 (centres undefined) | -34.2 | 4.2 | -8.7* | 0.0 | 236.2 | 14.1
CS(=O)(=O)c1ccc(Cl)c(NC(=O)CSc2nnc3n2CCCCC3)c1 | . | . | 105.3 | . | . | .
N#Cc1c(-c2ccco2)c2c([nH]c1=S)CCCC2 | 1.5 | 17.1 | 102.5 | -3.0 | 295.3 | 59.3*
Cc1ccc(CCNC(=O)CCS(=O)(=O)c2ccc3nc(C)sc3c2)cc1 | . | 0.9 | -10.9* | . | 92.6 | .
